Values joined by “and” are separate entries in the source; they are usually repeats but may differ in a detail not shown here. Equal values may be shown once. “Also recorded” adds a separate entry of the source. Read-outs that look alike come from different tables or passages of the source. Each block holds one compound with its values, some of them ahead of it.
Experiments:
[1] = Microsomal stability test, human liver microsome; assay type: in vitro ADME; settings: human liver microsomes
Outline: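 Human liver microsomes (10 µL at 20 mg/mL) were combined with 330 µL 0.1 M phosphate buffer (3.3 mM MgCl2) and 40 µL of 10 µM test compound, with NADPH in the same buffer. Verapamil was the positive control.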

[2] = Microsomal stability test, mouse liver microsome; assay type: in vitro ADME; settings: MLM and HLM t1/2, vs compound 1
MIA PaCa-2 cells [3] = test: 7-day MTT growth inhibition assay, MIA PaCa-2; assay type: cell-based; settings: for IC50: Homo sapiens, MIA PaCa-2, 168 h; for activity (cytotoxicity in pancreatic cancer cells): 7-day MTT assay
Outline: (§1)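 Cells were seeded in glucose-containing medium (MIA PaCa-2 200 cells/well; BxPC-3 300 cells/well), incubated overnight at 37 °C, 5% CO2, then exposed to test compound or DMSO for 7 days. MTT (3 mg/mL solution) was added for 4 h, formazan dissolved in DMSO, and A570 read. Inhibition = [1 − (At−Ab)/(Ac−Ab)] × 100. IC50 came from nonlinear regression; at least three independent runs.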

MIA PaCa-2 cells [4] = test: 3-day MTT assay in glucose- or galactose-containing medium; assay type: cell-based
Outline: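 MIA PaCa-2 cells were treated with test compound for 3 days in glucose-containing medium. MTT (3 mg/mL solution) was added for 4 h at 37 °C. Supernatant was removed, formazan was dissolved in DMSO, and absorbance was read at 570 nm. IC50 came from nonlinear regression of log concentration–response curves. Experiments were run at least three times.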

OXPHOS Complex I = test: NAD+/NADH ratio; assay type: cell-based; settings: MIA PaCa-2 cells, NAD/NADH-Glo Assay, 2 days treatment
Outline: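 MIA PaCa-2 cells (5 × 10^3/well) were treated the next day for 48 h with test compound in RPMI 1640 + 10% FBS. Cells were PBS-washed and lysed in bicarbonate base buffer with 1% DTAB. For NAD+, lysate was acid-treated (0.4 N HCl); for NADH, lysate was heated directly; both at 60 °C for 15 min, then neutralised with Trizma. After 30 min with Glo detection reagent, luminescence was read. IC50 of the NAD+/NADH ratio came from nonlinear regression.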

BxPC-3 cells = test: 7-day MTT growth inhibition assay, BxPC-3; assay type: cell-based; settings: Homo sapiens, BXPC-3, 168 h, read-out: IC50 in BxPC-3 cells
Outline: as §1

Pan02 cells = test: Pan02 syngeneic pancreatic cancer model efficacy study; assay type: in vivo; settings: for tumor growth inhibition: Pan02 syngeneic model
Outline: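 Female C57BL/6 mice, 6-10 weeks old, received 5×10^6 Pan02 cells s.c. in the right flank and were randomized (n = 5/group) at ~100 mm3. Dosing was daily for 28 days in 10% DMSO/50% PG/40% saline, or 10% DMSO/60% PG/30% saline for the 15 mg/kg dose. Tumours were measured by caliper twice weekly, V = (length × width²)/2. Body weight was recorded before dosing, then twice weekly.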

[5] = Pharmacokinetics in CD-1 mice; assay type: in vivo; settings: plasma
Outline: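 CD-1 mice received test compound at 2 mg/kg i.v. or 10 mg/kg p.o., and plasma concentration–time profiles were measured. Parameters came from non-compartmental analysis: AUC(0-tldc) to last detectable concentration and AUC(0-inf) extrapolated to infinity. Terminal half-life used ≥3 terminal-phase points. Bioavailability = (AUCpo × Dose_iv)/(AUCiv × Dose_po) × 100%.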

[6] = read-out: IC50 in MIA PaCa-2 cells

- HLM t1/2 (human liver microsome half life) [1]: 36 s
SMILES: CCOC(=O)[C@@H]1CCCN(S(=O)(=O)c2ccc(S(=O)(=O)N(CC)CC)cc2)C1 [Compound 1]

- improvement of microsomal stability over compound 1 [2]: more than 30 fold
SMILES: CCN(CC)S(=O)(=O)c1ccc(S(=O)(=O)N2CCC[C@@H](C(=O)NC3COC3)C2)cc1 [Compound 2]

SMILES: CCN(CC)S(=O)(=O)c1ccc(S(=O)(=O)N2CCC[C@@H](C(=O)N3CCC(OC)CC3)C2)cc1 [Compound 12, (R)-N,N-Diethyl-4-((3-(4-methoxypiperidine-1-carbonyl)piperidin-1-yl)sulfonyl)benzenesulfonamide]
- improvement in MIA PaCa-2 cell growth inhibition (MIA PaCa-2 cells [3]; vs compound 11): 2 fold
- activity in glucose-containing medium (MIA PaCa-2 cells [4]): inactive

SMILES: CCN(CC)S(=O)(=O)c1ccc(S(=O)(=O)N2CCC[C@@H](C(=O)N3CCC(F)(F)CC3)C2)cc1 [Compound 16, (R)-4-((3-(4,4-Difluoropiperidine-1-carbonyl)piperidin-1-yl)sulfonyl)-N,N-diethylbenzenesulfonamide]
- NAD+/NADH ratio (IC50, nM) Glucose medium (OXPHOS Complex I): 23 ± 18.1 nM

- IC50 (MIA PaCa-2 cells [3]; read-out: MIA PaCa-2 IC50): 0.118 ± 0.044 µM
SMILES: CN(C)S(=O)(=O)c1ccc(S(=O)(=O)N2CCC[C@@H](C(=O)N3CCC(F)(F)CC3)C2)cc1 [Compound 20, (R)-4-((3-(4,4-Difluoropiperidine-1-carbonyl)piperidin-1-yl)sulfonyl)-N,N-dimethylbenzenesulfonamide]
- NAD+/NADH ratio (IC50, nM) Glucose medium (OXPHOS Complex I): 34 ± 15 nM

SMILES: O=C([C@@H]1CCCN(S(=O)(=O)c2ccc(S(=O)(=O)N3CC[C@@H](O)C3)cc2)C1)N1CCC(F)(F)CC1 [Compound 21, (4,4-Difluoropiperidin-1-yl)((R)-1-((4-(((R)-3-hydroxypyrrolidin-1-yl)sulfonyl)phenyl)sulfonyl)piperidin-3-yl)methanone]
- NAD+/NADH ratio (IC50, nM) Glucose medium (OXPHOS Complex I): 67.5 ± 18.8 nM

SMILES: CC(C)S(=O)(=O)c1ccc(S(=O)(=O)N2CCC[C@@H](C(=O)N3CCC(F)(F)CC3)C2)cc1 [Compound 23, (R)-(4,4-Difluoropiperidin-1-yl)(1-((4-(isopropylsulfonyl)phenyl)sulfonyl)piperidin-3-yl)methanone]
- IC50 (BxPC-3 cells): < 0.1 µM
- tolerability (Pan02 cells; Pan02 model, once daily for 28 days, 20 7.5 mg/kg i.p., 21 15 mg/kg i.p., 27 2.5 mg/kg i.p., 23 10 mg/kg p.o.): well tolerated
- tumor growth inhibition (Pan02 cells; 10 mg/kg p.o. once daily for 28 days, 10 mg/kg): significant tumor growth inhibition; also recorded: significant tumor growth delay
- NAD+/NADH ratio (IC50, nM) Glucose medium (OXPHOS Complex I): 3.6 nM and 3.6 ± 3.2 nM
- IC50 (MIA PaCa-2 cells [3]; [6]): ~0.01 µM
- AUC(0-inf) ([5]; IV 2 mg/kg): 657.0 nM:h
- AUC(0-tldc) ([5]; IV 2 mg/kg): 650.0 nM:h
- AUC(0-inf) ([5]; PO 10 mg/kg): 417.1 nM:h
- AUC(0-tldc) ([5]; PO 10 mg/kg): 368.1 nM:h

- IC50 (BxPC-3 cells): < 0.1 µM
- IC50 (MIA PaCa-2 cells [3]; [6]): ~0.01 µM
SMILES: CCC(CC)S(=O)(=O)c1ccc(S(=O)(=O)N2CCC[C@@H](C(=O)N3CCC(F)(F)CC3)C2)cc1 [Compound 25, (R)-(4,4-Difluoropiperidin-1-yl)(1-((4-(pentan-3-ylsulfonyl)phenyl)sulfonyl)piperidin-3-yl)methanone]

SMILES: O=C([C@@H]1CCCN(S(=O)(=O)c2ccc(S(=O)(=O)C3CCC3)cc2)C1)N1CCC(F)(F)CC1 [Compound 27, (R)-(1-((4-(Cyclobutylsulfonyl)phenyl)sulfonyl)piperidin-3-yl)(4,4-difluoropiperidin-1-yl)methanone]
- IC50 (BxPC-3 cells): < 0.1 µM
- tumor growth inhibition (Pan02 cells; 2.5 mg/kg i.p. once daily for 28 days): significant tumor growth inhibition
- NAD+/NADH ratio (IC50, nM) Glucose medium (OXPHOS Complex I): 3.2 ± 1.3 nM
- IC50 (MIA PaCa-2 cells [3]; [6]): ~0.01 µM

SMILES: CP(C)(=O)c1ccc(S(=O)(=O)N2CCC[C@@H](C(=O)N3CCC(F)(F)CC3)C2)cc1 [Compound 30, (R)-(4,4-Difluoropiperidin-1-yl)(1-((4-(dimethylphosphoryl)phenyl)sulfonyl)piperidin-3-yl)methanone]
- activity (cytotoxicity in pancreatic cancer cells) (MIA PaCa-2 cells [3]): complete loss of activity

SMILES: CCP(=O)(CC)c1ccc(S(=O)(=O)N2CCC[C@@H](C(=O)N3CCC(F)(F)CC3)C2)cc1 [Compound 31, (R)-(1-((4-(diethylphosphoryl)phenyl)sulfonyl)piperidin-3-yl)(4,4-difluoropiperidin-1-yl)methanone]
- activity (cytotoxicity in pancreatic cancer cells) (MIA PaCa-2 cells [3]): complete loss of activity
